From publication PMC6159316 (Journal of Insect Science, 2018)
Where two headings read alike, the source gives them in different places.

How the values were obtained:
CSP2 = format: binding, Chilo suppressalis; conditions: for IC50: read-out: CSP2 IC50, displacement of 1-NPN, ligand 2–30 µM; for Ki: read-out: CSP2 Ki, competitive binding with 1-NPN
CSP3 = target: T1, CSP3 (Chilo suppressalis, UniProt V9PY40); format: binding; conditions: for activity at 30 µM: pH 7.4, read-out: CSP3 Intensity %; for IC50: read-out: CSP3 IC50, displacement of 1-NPN, ligand 2–30 µM; for Ki: read-out: CSP3 Ki, competitive binding with 1-NPN
T1 sequence (V9PY40 19-126): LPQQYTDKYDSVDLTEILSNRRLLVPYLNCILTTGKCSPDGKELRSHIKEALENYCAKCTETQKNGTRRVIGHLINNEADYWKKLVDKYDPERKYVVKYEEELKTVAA
Summary of the method: (§1)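 Mature CSP cDNA in pET-30a(+), expressed in E. coli, purified, His-tag cleaved with enterokinase. […] Competition: 2 µM protein plus 2 µM 1-NPN in 50 mM Tris–HCl, titrated with 1 mM odorant stock to 2–30 µM final. Excitation 337 nm, emission 400–460 nm, three replicates.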

CSP1 = target: T2, CSP1 (Chilo suppressalis, UniProt V9PY22); format: binding; conditions: for activity at 30 µM: pH 7.4, read-out: CSP1 Intensity %; for IC50: read-out: CSP1 IC50, displacement of 1-NPN, ligand 2–30 µM; for Ki: read-out: CSP1 Ki, competitive binding with 1-NPN
T2 sequence (V9PY22 18-122): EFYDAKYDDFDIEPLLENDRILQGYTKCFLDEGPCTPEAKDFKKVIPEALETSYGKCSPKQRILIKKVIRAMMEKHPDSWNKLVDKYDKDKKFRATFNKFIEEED
Summary of the method: as §1

adult C. suppressalis = conditions: ref Wei et al. 2013, Khuhro et al. 2017a; cited from earlier work

Row | Molecule | IC50 (CSP2) [µM] | activity at 30 µM (CSP3) [%] | activity at 30 µM (CSP1) [%] | Ki (CSP2) [µM] | IC50 (CSP3) [µM] | IC50 (CSP1) [µM] | also measured
1 | CCCCCCCCC=O [1-Nonaldehyde] | > 30 | 75 ± 2.3 | 74.1 |  |  |  | 
2 | CC=CC=CCO [2,4 hexadienol] | 18.4 | 53.5 ± 1.87 | 85.8 | 15.8 |  |  | 
3 | CCCCCC(C)O (stereo not shown) [2-Heptanol] | 10.8 | 91.8 ± 1.7 | 48.9 | 9.25 |  |  | Ki (CSP2; listed as 2-heptanol): ≤ 10 µM
4 | CCCCCC(C)=O [2-Heptanone] | > 30 | 82 ± 3.87 | 49.3 ± 1.89 |  |  |  | 
5 | CCCCCCCCCCCCCC(C)=O [2-Pentadecanone] | 23.6 | 67.6 ± 0.91 | 27.9 ± 2.11 | 20.3 |  |  | 
6 | CCCCCCCCCCCC(C)=O [2-Tridecanone] | 24.3 | 72.8 ± 2.06 | 24.8 ± 1.61 | 20.9 |  |  | 
7 | C[C@@H]1CC[C@H]2C(C)(C)[C@H]3C[C@@]12CC[C@@]3(C)O [(+)-Cedrol] | 10.7 | 45.2 ± 1.9 | 47.2 ± 1.16 | 9.22 |  |  | Ki (CSP2; listed as (+)-cedrol): ≤ 10 µM
8 | O=Cc1ccccc1 [Benzaldehyde] | 28.5 | 44.2 ± 3.53 | 34.2 ± 2.35 | 24.5 |  |  | 
9 | OCc1ccccc1 [Benzyl alcohol] | > 30 | 84.1 ± 2.96 | 67.5 ± 2.24 |  |  |  | 
10 | CCC/C=C/C=O [E2-Hexenal] | > 30 |  |  |  | > 30 | > 30 | 
11 | CCC/C=C/COC(C)=O [E2-Hexenyl acetate] | > 30 |  |  |  | > 30 | > 30 | 
12 | CCC/C=C/CO [E2-hexenol] | > 30 |  |  |  | > 30 | > 30 | 
13 | CC/C=C\CCO [E3-Hexenol] | > 30 |  |  |  | > 30 | > 30 | 
14 | CCOC(=O)c1ccccc1 [Ethyl benzoates] | > 30 |  |  |  | > 30 | > 30 | 
15 | CCCCCCO [Hexyl alcohol] | > 30 | 67.7 ± 3.05 | 64 ± 4.34 |  |  |  | 
16 | CCCCCCCCCCCC(=O)O [Lauric acid] | > 30 |  |  |  | > 30 | > 30 | 
17 | CCCCCCCCCCCC=O [Laurinaldehyde] | 19.3 |  |  | 16.6 | > 30 | 11.8 | Ki (CSP1): 9.16 µM; Ki (CSP1; listed as laurinaldehyde): ≤ 10 µM
18 | CCCCC/C=C\C/C=C\CCCCCCCC(=O)O [Linoleic acid] | 20.6 | 89.17 ± 0.88 | 55.6 ± 3.45 | 17.7 |  |  | 
19 | C=CC(C)=CCC=C(C)C [Ocimene] | > 30 |  |  |  | > 30 | > 30 | 
20 | CCCCCCCC/C=C\CCCCCCCC(=O)O [Oleic acid] | > 30 | 84.7 ± 2.37 | 58.9 ± 2.59 |  |  |  | 
21 | CCCCCCCCCCCCCCCC(=O)O [Palmitic acid] | > 30 | > 100 | 78.2 ± 0.93 |  |  |  | 
22 | CCC/C=C\C=O [Z2-Hexenal] |  |  |  | 28.6 | > 30 | 15.8 | Ki (CSP1): 12.2 µM
23 | CC/C=C\CCO [Z3-Hexenol] | 20.7 |  |  | 17.7 | > 30 | > 30 | 
24 | CC/C=C\CCOC(C)=O [Z3-Hexenyl acetate] | > 30 |  |  |  | > 30 | > 30 | 
25 | CCCCCC/C=C\CCCCCCCC=O [Z9-Hexadecenal] | 11.1 |  |  | 9.55 | 9.9 | 17.4 | Ki (CSP3): 8.86 µM; Ki (CSP1): 13.5 µM
26 | CCCC/C=C\CCCCCCCCCC=O [Z11-Hexadecenal] | 10.3 |  |  | 8.89 | 6.96 | 20.9 | Ki (CSP3): 6.23 µM; Ki (CSP1): 16.2 µM
27 | CCCC/C=C\CCCCCCCCCCCC=O [Z13-Octadecenal] | 20 |  |  | 17.2 | 25.1 | > 30 | Ki (CSP3): 22.5 µM
28 | CC1=CC[C@H](C(C)C)C=C1 [α-Phellandrene] | > 30 | 95.3 ± 1.58 | 73 ± 2.46 |  |  |  | 
29 | Farnesene | 24 |  |  | 20.4 | > 30 | 27.6 | binding affinity class for CSP2 (plant volatiles) (CSP2; criteria for plant volatiles): did not show high or moderate binding affinity; electroantennographic (EAG) response (adult C. suppressalis): significant EAG response; binding affinity class for CSP3 (plant volatiles) (CSP3; criteria for plant volatiles): did not show high or moderate binding affinity; binding affinity class for CSP1 (plant volatiles) (CSP1; criteria for plant volatiles): did not show high or moderate binding affinity; Ki (CSP1): 23.3 µM
